From ChEMBL document CHEMBL1125431, “2-substituted 3-(aminooxy)propanamines as inhibitors of ornithine decarboxylase: synthesis and biological activity” (J Med Chem, 1992)

How the values were obtained:
[1] = tested on: T-24; assay: Inhibitory activity against Human T24 bladder carcinoma cells; type: functional, cell-based
[2] = biological target: T1, Ornithine decarboxylase (Rattus norvegicus, UniProt P09057); assay: Inhibitory activity against Rat liver ornithine decarboxylase (ODC)
T1 sequence (P09057 whole entry): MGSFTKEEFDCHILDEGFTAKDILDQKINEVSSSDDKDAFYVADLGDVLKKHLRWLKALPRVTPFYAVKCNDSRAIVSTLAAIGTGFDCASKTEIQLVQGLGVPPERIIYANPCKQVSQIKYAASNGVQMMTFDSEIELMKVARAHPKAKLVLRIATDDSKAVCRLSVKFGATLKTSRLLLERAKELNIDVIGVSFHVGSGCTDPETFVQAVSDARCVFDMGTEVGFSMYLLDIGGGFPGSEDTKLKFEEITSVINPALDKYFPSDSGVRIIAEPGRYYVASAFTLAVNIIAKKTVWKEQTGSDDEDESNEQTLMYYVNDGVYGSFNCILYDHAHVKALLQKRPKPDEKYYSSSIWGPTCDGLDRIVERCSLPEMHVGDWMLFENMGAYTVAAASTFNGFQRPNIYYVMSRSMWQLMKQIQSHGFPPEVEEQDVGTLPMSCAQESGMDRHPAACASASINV
Summary of the method: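 Partially purified rat liver ODC. Reaction at 37 °C for up to 1 h in 100 mM Tris-HCl pH 7 with 4 mM EDTA, 4 mM DTT, 0.4 mM pyridoxal phosphate and 0.21 mM L-ornithine spiked with L-[1-¹⁴C]ornithine. Inhibitor, in 10 mM Tris pH 7, added with substrate. Released ¹⁴CO₂ trapped on alkali filter; acid stop; scintillation counting. IC50 by linear regression of log concentration versus % activity (95–5% range).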

[3] = tested on: T-24; assay: The compound was tested for anti proliferative activity against Human T24 bladder carcinoma cells; type: functional, cell-based

IC50 [1] [µM] | IC50 [2] [µM] | SMILES | IC50 [3] [µM]
> 36.6 | > 50 | CN(C)CC(O)CON (configuration not stated) | –
– | 21 | C=CCNCC(O)CON (configuration not stated) | > 230
16.3 | 0.033 | NC[C@H](O)CON | –
> 230 | 8.4 | C#CCNCC(O)CON (configuration not stated) | –
> 33.3 | 1.9 | CNCC(O)CON (configuration not stated) | –
24.4 | 0.039 | NCC(O)CON (configuration not stated) | –
– | 66 | CC(C)NCC(O)CON (configuration not stated) | > 45.2
– | 24 | Cc1ncc(COP(=O)(O)O)c(/C=N/OCC(O)CN)c1O (configuration not stated) | > 112
8.34 | 0.035 | NCCCON | –
20.5 | 0.049 | NC[C@@H](O)CON | –
181 | 670 | NOCC(O)CON | –

SMILES | IC50 [1] [µM] | IC50 [2] [µM] | IC50 [3] [µM]
NCC(Cl)CON (configuration not stated) | 6.3 | 0.093 | –
Cc1ncc(COP(=O)(O)O)c(/C=N/OCC(F)CN)c1O (configuration not stated) | – | 5.2 | 0.6
NCC(F)CNN (configuration not stated) | 163 | 3.3 | –
NCC(F)CON (configuration not stated) | 2.38 | 0.014 | –
CS(=O)(=O)OC(CN)CON (configuration not stated) | 111 | 1.1 | –
